pPAFAH FP inh = pPAFAH enzyme inhibitors, primary screen, biochemical, fluorescence polarization, human. AID 463082, 2010. actives 1.5% (n = 330,000). inhibition, % at 3.39 µM. recombinant pPAFAH, FP-rhodamine probe fluorescence polarization;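 active means inhibition above the mean inhibition across the screen plus 3 SD, cut at about 25% in these data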;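 further: inhibitors block binding of the rhodamine activity-based probe so polarization drops; 0% = enzyme with DMSO and 100% = wells lacking pPAFAH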
UCH37 inh = inhibitors of human UCH37 deubiquitinase, primary screen, biochemical, Ub-AMC cleavage, fluorescence; inhibition, % (concentration not given with the values); actives 0.33% (n = 330,000); AID 588478, 2011; purified proteasome/UCH37; Ubiquitin carboxyl-terminal hydrolase isozyme L5 (Homo sapiens), Q9Y5K5;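 active means mean inhibition over replicate wells above about 20%, limit read from the data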;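 further: 0% = compound-free wells with enzyme and 100% = wells lacking proteasome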
Target sequence (Q9Y5K5 whole entry, looked up): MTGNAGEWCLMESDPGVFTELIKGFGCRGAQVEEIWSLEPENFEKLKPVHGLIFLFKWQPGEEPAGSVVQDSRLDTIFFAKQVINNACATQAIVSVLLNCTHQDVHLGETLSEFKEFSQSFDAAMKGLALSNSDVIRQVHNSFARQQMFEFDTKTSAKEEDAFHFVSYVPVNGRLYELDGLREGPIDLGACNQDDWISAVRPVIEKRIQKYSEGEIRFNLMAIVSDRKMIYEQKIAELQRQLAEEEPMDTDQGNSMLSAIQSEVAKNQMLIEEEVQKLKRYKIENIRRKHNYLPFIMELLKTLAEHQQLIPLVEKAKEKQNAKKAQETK
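Test system – human UCH37 enzyme supplied as purified proteasome complex · Incubation – 30 min preincubation with enzyme, 25 min cleavage at room temperature · Detection – AMC fluorescence from Ub-AMC cleavage, excitation 355 nm, emission 460 nm · Benchmarks – no-proteasome wells (full inhibition) and compound-free wells (no inhibition)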
PAFAH2 FP inh = PAFAH2 enzyme inhibitors, primary screen, biochemical, fluorescence polarization, human. Platelet-activating factor acetylhydrolase 2, cytoplasmic (Homo sapiens), Q99487. recombinant PAFAH2, FP-rhodamine activity probe. inhibition, % at 3.39 µM. actives 0.99% (n = 340,000);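 active means inhibition above the mean over all tested compounds plus 3 SD, cut at about 30% in these data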;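 further: inhibitors block probe labeling of enzyme so polarization drops; 0% = enzyme with DMSO and 100% = wells lacking PAFAH2 protein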
PAFAH1B3 inh = PAFAH1B3 enzyme inhibitors, primary screen, biochemical, fluorescence polarization, human. inhibition, % at 3.39 µM. Platelet-activating factor acetylhydrolase IB subunit alpha1 (Homo sapiens), Q15102. recombinant PAFAH1B3, FP-rhodamine probe. actives 0.28% (n = 340,000). AID 492972, 2010;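 active means inhibition above the screen-wide average of all tested compounds plus 3 SD, cut at about 25% in these data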;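 further: 0% = enzyme with DMSO only and 100% = wells lacking PAFAH1B3 protein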
Target sequence (Q15102 whole entry, looked up): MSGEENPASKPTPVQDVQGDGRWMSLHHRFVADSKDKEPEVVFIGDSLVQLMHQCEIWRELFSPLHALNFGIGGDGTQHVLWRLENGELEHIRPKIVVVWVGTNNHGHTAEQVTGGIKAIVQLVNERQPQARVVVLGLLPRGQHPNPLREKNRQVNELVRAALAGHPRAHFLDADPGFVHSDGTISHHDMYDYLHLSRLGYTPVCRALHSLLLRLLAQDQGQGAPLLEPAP
PAFAH1B2 inh = PAFAH1B2 enzyme inhibitors, primary screen, biochemical, fluorescence polarization, human | Platelet-activating factor acetylhydrolase IB subunit alpha2 (Homo sapiens), P68402 | recombinant PAFAH1B2, FP-rhodamine activity probe | AID 492953, 2010 | actives 1.2% (n = 340,000) | inhibition, % at 3.39 µM;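 active means inhibition above the mean of all tested compounds plus 3 SD, cut at about 24% in these data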;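 further: 0% = enzyme with DMSO and 100% = wells lacking PAFAH1B2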
NR3A LBD binder = binders of NR3A ligand-binding domain, primary screen, biophysical, differential scanning fluorimetry, uHTS | Glutamate receptor ionotropic, NMDA 3A (GRIN3A) ligand-binding domain | Tm shift relative to glycine control, % at 25 µM | actives 2.5% (n = 340,000) | NR3A LBD differential scanning fluorimetry, Tm shift; 0% = protein alone, 100% = glycine-bound protein;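 active means melting temperature shift of at least 10% of the positive control shift, at one fixed dose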
Numbers without * were called inactive; · = no result given. This is a sample that favours compounds with a hit; in the whole collection about 4.8% have one here.

SMILES | pPAFAH FP inh | UCH37 inh | PAFAH2 FP inh | PAFAH1B3 inh | PAFAH1B2 inh | NR3A LBD binder
O=C(/C=C/c1ccccc1O)c1ccco1 | 4 | 5 | -6 | -3 | -3 | 23*
CC(C)=NOC(=O)c1ccc(-c2ccccc2)cc1 | 30* | 3 | 13 | 8 | -3 | 0
Cn1cc(C=NNc2ccccc2)c2ccccc21 | · | -51 | · | · | · | ·
Cn1c(SCC(=O)Nc2nccs2)nnc1-c1ccc(S(=O)(=O)N2CCCC2)cc1 | -6 | 7 | 1 | 4 | 6 | 1
CC(C)=CCC/C(C)=C/CNC(=O)C[C@H]1C[C@H](C(=O)N2CCOCC2)[C@@]2(C)c3[nH]c4cc(CCC(=O)N(C)C)ccc4c3CCN2C1=O | 30* | 1 | -1 | 2 | -2 | -3
O=S(=O)(NC(=NCCc1ccc(Cl)cc1)c1ccccc1Cl)c1cccs1 | 3 | 4 | 15 | -1 | 47* | -21
Clc1nc(-c2ccccn2)nc2scc(-c3ccccc3)c12 | 1 | 3 | 1 | 6 | -3 | 24*
CCOc1ccc(CCNC(=O)C2CCCN(c3nnc(-n4cccc4)s3)C2)cc1OCC (centres undefined) | 2 | -1 | 3 | -2 | -1 | 39*
Cc1ccc(Nc2ccc(C(F)(F)F)cc2[N+](=O)[O-])cc1 | 5 | 3 | 5 | 1 | 4 | 11*
CCc1ccc(S(=O)(=O)/N=C2\C=C(NS(=O)(=O)c3ccccc3)C(=O)c3ccccc32)cc1 | · | 13 | 34* | 6 | 0 | 2
O=C(c1cccc(S(=O)(=O)NCc2ccccc2)c1)N1CCN(Cc2ccccc2)CC1 | 27* | 0 | 3 | 4 | 68* | 15*
Cc1ccc(SCC(=O)NC(C)c2ccccc2)cc1 (centres undefined) | -4 | 5 | 0 | 0 | 34* | 0
COc1ccc(C(=O)Nc2ccc(S(=O)(=O)N3CCN(C)CC3)cc2)cc1[N+](=O)[O-] | 6 | 7 | 1 | 1 | 6 | 8
Cc1ccc(/C=N\NC(=O)c2cc(OCC(F)(F)F)ccc2OCC(F)(F)F)cc1 | -1 | · | -4 | -7 | 5 | 14*
CCN1CCN(C2=C(NS(=O)(=O)c3ccc(NC(C)=O)cc3)C(=O)c3ccccc3C2=O)CC1 | 2 | 12 | 4 | 18 | 12 | 15*
O=C(O)CCN1C(=O)/C(=C/c2ccc(-c3nc4ccccc4s3)o2)SC1=S | 14 | 17 | 18 | 20 | 4 | 2
O=C(CN1CCOCC1)NN=Cc1ccc(-c2cccc(Cl)c2Cl)o1 | · | 5 | · | · | · | ·
CC(C(=O)NN=Cc1ccc(N(C)C)c(Br)c1)N(c1ccccc1)S(C)(=O)=O (centres undefined) | · | 1 | · | · | · | ·
CNC(=S)NN=C(C)c1cccc([N+](=O)[O-])c1 | · | 4 | · | · | · | ·
Cc1cccc2c(N=O)c(O)[nH]c12 | 31* | 3 | 25 | 53* | 30* | 0
COc1ccc(Cl)cc1NC(=O)CC(C)=NNC(=O)Cc1ccccc1 | · | -1 | · | · | · | ·
CCN(CC(=O)Nc1c(C(=O)OC)[nH]c2ccc(Cl)cc12)c1ccc2c(c1)OCO2 | 14 | 2 | 3 | 9 | 6 | 1
CCOC(=O)Cn1c(=O)oc2cc(S(=O)(=O)NCCc3ccc(C)cc3)ccc21 | 29* | 4 | -8 | 7 | 4 | 0
CCOC(=O)c1c(C2COc3ccccc3O2)csc1NC(=O)c1ccccc1 (centres undefined) | 3 | -179 | 0 | -4 | 6 | 11*
C=CCOc1ccc(/C=C/C(=O)OCC(=O)NCCC2=CCCCC2)cc1 | 7 | -2 | 17 | -3 | 8 | 6
SMILES | pPAFAH FP inh | UCH37 inh | PAFAH2 FP inh | PAFAH1B3 inh | PAFAH1B2 inh | NR3A LBD binder
CC(=O)c1sc(N/N=C\c2c(O)ccc3ccccc23)nc1C | 34* | · | 18 | 12 | 8 | -5
CC1=Nc2ccccc2/C1=C/c1c(N)n2c(S(=O)(=O)C(C)C)nsc2nc1=O | 14 | 5 | 3 | 5 | 5 | 9
CNc1ccccc(C(=O)/C=C/c2ccccc2OC)c1=O | 28* | 6 | 15 | 18 | 4 | -1
O=C(NN=Cc1ccncc1)c1ccc(COc2cccc3cccnc23)cc1 | · | 0 | · | · | · | ·
Cc1[nH]c(=S)[nH]c(=O)c1CCC1OCCO1 | 5 | 4 | 11 | 4 | -1 | 14*
O=C(NN=Cc1cccnc1)c1cc(O)c(O)c(O)c1 | · | 3 | · | · | · | ·
O=C(O)CCCN1C(=O)/C(=C\c2ccccc2OCc2ccccc2)SC1=S | 29* | 5 | 15 | 10 | 11 | 4
COCCCn1c(=O)c2ccccc2n(CC(=O)NCCC2=CCCCC2)c1=O | 0 | 5 | -2 | 9 | 6 | -2
O=C(COc1cc(Cl)c(Cl)cc1Cl)Nc1ccc([N+](=O)[O-])cc1Cl | 3 | 6 | 1 | 5 | 0 | 10*
Cc1cccc(-c2noc(CCC(=O)N3CCN(c4cc(C)ccc4C)CC3)n2)c1 | -1 | 4 | -2 | 9 | 1 | 17*
Cc1nc2ccc(Br)cn2c1C(=O)NN=Cc1ccccc1Cl | · | 7 | · | · | · | ·
CCCCCCCC(=O)NN=C(C)c1ccc(O)cc1O | · | -31 | · | · | · | ·
CC(CNS(=O)(=O)c1ccc2c(c1)NC(=O)CCS2)c1ccccc1 (centres undefined) | 27* | 3 | -2 | 0 | 39* | 3
Cc1nnc(SCC(=O)N2CCC(Cc3ccccc3)CC2)n(N)c1=O | 2 | -2 | -4 | 7 | 5 | 11*
Cc1cc(C)nc(NN=Cc2ccco2)n1 | · | 7 | · | · | · | ·
Cc1ccc(C=NNC(=O)CNC(=O)c2cccs2)cc1 | · | 0 | · | · | · | ·
ON=C1CCCc2c1nc(-c1ccccc1F)n2O | · | 3 | · | · | · | ·
CC(C)(C)OC(=O)N1CCC(NC(=O)c2nc[nH]c2C(=O)NCC(=O)OCc2ccccc2)CC1 | 33* | 2 | -3 | 0 | -4 | 0
CSc1nsc(NN=Cc2ccc3c(c2)OCO3)c1C#N | · | -25 | · | · | · | ·
Cc1cc(C)n(-c2ccc(C(=O)Nc3ccc(S(=O)(=O)NCc4ccco4)cc3)cc2)n1 | 3 | 2 | 2 | 5 | 1 | 17*
O=C(Cc1cccs1)Nc1ccc(-c2nnc(-c3ccccc3)o2)cc1 | 6 | -8 | -3 | -13 | -2 | 28*
COc1cc(NC(=O)COc2ccc3c(C)cc(=O)oc3c2C)cc(OC)c1OC | -5 | -7 | -3 | 2 | -9 | 14*
CN(C(=O)C12CC3CC(CC(C3)C1)C2)C1(C)CCS(=O)(=O)C1 (centres undefined) | 7 | 30* | 4 | 8 | 23 | 3
COC(=O)c1ccc(C(=O)Nc2nc3cc(N)c(C)cc3s2)cc1 | -7 | 4 | 1 | 2 | 6 | 36*

Source: PubChem
